Sampled rows, rich in hits. Any-hit rate of the full collection: about 3.4%.
GPR7 antagonist: GPR7 receptor antagonists, primary screen, cell-based, fluorescence, single concentration; Neuropeptides B/W receptor type 1 (Homo sapiens), P48145; inhibition, % at 4.4 µM; GPR7-expressing cells, fluorescence antagonist assay; 290,000 compounds, 1.1% hits; in the data active = inhibition above about 16%, passing the limit was not always enough;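 also: cells stimulated with the agonist NPW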
Target sequence (P48145 whole entry, looked up): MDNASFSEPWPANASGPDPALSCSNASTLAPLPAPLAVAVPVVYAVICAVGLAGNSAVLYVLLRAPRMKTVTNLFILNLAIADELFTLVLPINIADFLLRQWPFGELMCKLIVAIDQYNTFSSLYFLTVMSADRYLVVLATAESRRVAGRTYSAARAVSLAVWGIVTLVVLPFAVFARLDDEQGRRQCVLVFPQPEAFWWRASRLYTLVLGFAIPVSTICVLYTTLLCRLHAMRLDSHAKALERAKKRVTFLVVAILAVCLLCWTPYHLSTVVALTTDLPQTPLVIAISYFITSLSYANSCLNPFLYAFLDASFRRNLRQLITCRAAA
TAAR1 agonist: human TAAR1 agonists, primary screen, Fluo-8 calcium fluorescence, CHO RD-HGA16 cells | Trace amine-associated receptor 1 (Homo sapiens), Q96RJ0 | vehicle wells 0%, saturating PEA agonist 100% | activation, % at 3 µM | 360,000 compounds, 0.99% hits | AID 624467, 2012;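 active = activation above the mean activation of all test compounds in the run plus 3 SD, cut at about 38% in these data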
Target sequence (Q96RJ0 whole entry, looked up): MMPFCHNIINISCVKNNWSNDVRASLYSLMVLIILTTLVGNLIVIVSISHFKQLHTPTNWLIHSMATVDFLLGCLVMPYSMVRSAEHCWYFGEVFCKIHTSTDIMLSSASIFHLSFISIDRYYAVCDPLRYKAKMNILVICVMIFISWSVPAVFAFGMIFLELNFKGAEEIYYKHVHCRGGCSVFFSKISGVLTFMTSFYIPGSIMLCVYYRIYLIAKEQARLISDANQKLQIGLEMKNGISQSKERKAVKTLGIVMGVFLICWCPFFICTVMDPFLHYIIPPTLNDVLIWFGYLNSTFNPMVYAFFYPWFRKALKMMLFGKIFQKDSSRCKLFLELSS
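Test system: RD-HGA16 (CHO) cells co-expressing Gα16 and hTAAR1 / Benchmarks: DMSO vehicle as 0%, PEA at EC100 as 100% / Repeats: no replicates (n 1) / Measure: % activation from peak over basal fluorescence ratio, DMSO-to-PEA scaled / Timing: 17-24 h plating, Fluo-8 75 min 37 °C, 30 min RT / Technique: kinetic Fluo-8 calcium fluorescence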
TAAR1 antagonist: human TAAR1 antagonists, primary screen, Fluo-8 calcium fluorescence, CHO RD-HGA16 cells; antagonist; inhibition, % at 3 µM; Trace amine-associated receptor 1 (Homo sapiens), Q96RJ0; AID 624466, 2012; 360,000 compounds, 1.5% hits;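 active = inhibition above a per-plate cutoff, the mean inhibition of test compounds on that plate plus 3 SD, cut at about 49% in these data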
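test system = CHO RD-HGA16 cells bearing hTAAR1 | replication = singlicate | controls = DMSO-only wells and EC80 β-PEA-stimulated wells | reagent = EC80 β-phenethylamine stimulus | read-out basis = percent inhibition of PEA-evoked calcium signal, max/basal emission ratio | schedule = seeding 17-24 h prior, 75-min 37 °C, 30-min RT dye loading | signal = kinetic Fluo-8 calcium fluorescence measurement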
LANA-H2A inh: blockers of LANA interaction with H2A/H2B – biochemical, FP readout, HTS, primary screen | cell-free LANA-H2A/H2B peptide, fluorescence polarization | inhibition, % (concentration not given with the values) | 320,000 compounds, 0.6% hits; in the data active = inhibition mostly above about 10%, no sharp cut-off; inactive = mostly below about 6.7%
TRPML3 ag: human TRPML3 channel agonists, primary screen, cell-based, HEK293 TRPML3-YFP, Fluo-8 calcium fluorescence, 3 µM. Mucolipin-3 (Homo sapiens), Q8TDD5. 100% = the carbachol control signal. activation, % at 3 µM. 220,000 compounds, 0.29% hits. AID 1448, 2008;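 active = activation above its plate's cutoff, the mean activation of the plate's test wells plus 3 SD, cut at about 12% in these data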
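Test system: HEK293 cells stably carrying human TRPML3-YFP; Doses: single dose, 3 µM final nominal compound, 0.3% DMSO final; Schedule: dye loading 1 h 37 °C then 30 min ambient, 125 s read; Technique: Fluo-8 calcium fluorescence; Benchmarks: high control carbachol 87 µM, low control DMSO.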
zfTRPN1 agonist: zebrafish TRPN1 channel agonists, primary screen, cell-based, HEK293, calcium fluorescence; 220,000 compounds, 0.18% hits; HEK293 zebrafish TRPN1-YFP, Fluo-8 calcium fluorescence; 100% = response to 87 µM carbachol; activation, % at 3 µM; transient receptor potential cation channel N1 (TRPN1/NompC), Danio rerio;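 active = activation above its plate's cutoff, the mean activation of test wells on that plate plus 3 SD, cut at about 19% in these data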
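Material – zebrafish TRPN1-YFP in HEK293 cells · Doses – 3 µM single point · Schedule – dye 1 h 37 °C plus 30 min RT · Signal – Fluo-8 calcium fluorescence, excitation 470-495 nm, emission 515-575 nm · Read-out – % activation versus carbachol response · Control set – carbachol high, DMSO low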
Hits are given with their value; – = inactive; · = no result shown; ! = not active in a repeat.

SMILES | GPR7 antagonist | TAAR1 agonist | TAAR1 antagonist | LANA-H2A inh | TRPML3 ag | zfTRPN1 agonist
O=C1CCCN1c1ccc(S(=O)(=O)NCc2ccc(F)cc2)cc1 | – | – | – | – | · | ·
CC1C=CCC2C(=O)N(c3ccc(OC(=O)c4ccco4)cc3)C(=O)C12 (stereo not given) | 19 | – | – | – | – | –
CC(=O)c1ccc(NC(=O)CO/N=C(\C)c2cccs2)cc1 | 20 | – | – | – | – | –
COc1ccccc1NC(=O)Cn1c(C)cc(=O)c2cccc(OC)c21 | – | – | – | 24.6 | – | –
COc1ccc(CCNC(=O)c2cccc(S(=O)(=O)N3CCc4ccccc4C3)c2)cc1 | · | – | 49 | – | · | ·
Cc1nn(CCN)c(C)c1Cl | – | 91.5 | 57.9 | – | – | –
CCN1CCN(c2ccc(S(=O)(=O)N3CCCCC3)cc2NC(=O)Cc2c(F)cccc2Cl)CC1 | – | – | – | – | · | ·
COC(=O)CN(C)C(=O)c1ccc(OC2CCN(S(=O)(=O)N(C)C)CC2)cc1 | – | – | – | – | · | ·
COc1ccc(NC(=O)c2sc(=O)n(Cc3ccccc3C#N)c2C)cc1OC | · | – | – | · | · | ·
COc1ccc(OC)c(-n2c(Cn3c(-c4ccccn4)nc4ccccc43)n[nH]c2=S)c1 | – | – | – | 14.3 | – | –
COc1ccc(C(N)c2csc(Nc3nncc4ccccc34)n2)cc1 (stereo not given) | · | 42 | – | · | · | ·
O=C(Cn1c(=S)[nH]c2ccccc2c1=O)NCCc1ccccc1 | – | 38.2 | – | – | – | –
C[C@@H]1CN([C@H](C)CO)C(=O)c2cc(NS(=O)(=O)c3ccccc3)ccc2O[C@@H](C)CCCCO[C@@H]1CN(C)Cc1ccc(Cl)c(Cl)c1 | · | – | – | · | · | ·
C=COCCNC(=O)C(=O)NC(C)C | – | – | – | 16.8 | – | –
O=C(C(=O)N1CCCCC1)c1cn(CC(=O)N2CCCCCC2)c2ccccc12 | – | – | – | – | · | ·
Cc1ccc2nc(-c3ccc(NC(=S)NC4CC(C)(C)NC(C)(C)C4)cc3)sc2c1 | 52 | – | – | – | – | –
COCCNC(=S)N(CCc1c(C)[nH]c2ccc(Cl)cc12)Cc1cccs1 | – | – | – | – | – | –
CN1CCCCC(NC(=O)C23CC4CC(CC(C4)C2)C3)C1=O (stereo not given) | · | – | – | · | · | ·
CC(C)[C@H](NC(=O)[C@H](C)NC(=O)OC(C)(C)C)C(=O)N1CCC2CCN(Cc3ccccc3)CC21 (stereo not given in full) | · | – | – | · | · | ·
Cc1ccccc1CN1C(=O)CN(S(C)(=O)=O)CC1(C)C(=O)Nc1ccc2c(c1)OCCO2 (stereo not given) | · | – | – | · | · | ·
CCCCN1C(=O)/C(=C/C=C2/CC(C)(C)CN2C)SC1=S | – | – | – | – | 14.0 | 26.1
CCCCNc1nc(-c2ccccc2)nc(-n2ccnc2)n1 | – | – | – | – | – | –
COc1ccc2c(c1)CCCC21NC(=O)N(CC(=O)c2cc(F)ccc2F)C1=O (stereo not given) | · | – | – | – | · | ·
O=C(c1cc(-c2ccccc2)nc2ccccc12)N1CCN(c2ccccc2O)CC1 | – | – | 55.3 | – | · | ·
CCOC(=O)C1(CCOC)CCN(Cc2nc(-c3cccs3)oc2C)CC1 | – | – | – | – | – | –
SMILES | GPR7 antagonist | TAAR1 agonist | TAAR1 antagonist | LANA-H2A inh | TRPML3 ag | zfTRPN1 agonist
C[C@H](NC(=O)c1nc[nH]c1C(=O)NC(c1ccccc1)c1ccccc1)C(=O)OCc1ccccc1 | · | – | – | – | · | ·
O=C(Nc1ccccc1C(=O)NCc1ccccc1)c1ccccc1Br | – | – | – | – | – | –
CCCCOn1c(C)c(C(C)=O)c2c3no[n+]([O-])c3ccc21 | – | – | – | 13 | – | –
COC(=O)c1ccc(OCc2nn[nH]n2)cc1 | – | – | – | – | · | ·
CCOC(=O)C1(Cc2ccc(OC)cc2)CCN(C(=O)c2sc(C)nc2C)CC1 | – | – | – | – | – | –
O=C(NCc1ccc(F)cc1)c1cc(-c2ccco2)on1 | – | 38 | – | – | – | –
CC(=O)Nc1ccc(Nc2ncnc3c2cnn3-c2cccc(C)c2)cc1 | – | – | – | – | – | –
CCOC(=O)C1CCCN(c2c(N3CCc4ccccc4C3)c(=O)c2=O)C1 (stereo not given) | 21.8 | · | · | · | – | –
Cc1noc(C)c1COc1ccc(C(=O)OCC(=O)N2c3ccccc3NC(=O)C2(C)C)cc1 | – | – | 67 | – | – | –
COc1cccc(Cl)c1NC(=O)N1CCN(c2ccnc3cc(Cl)ccc23)CC1 | – | – | – | 39.6 | – | –
CCn1ccnc1CN(C)Cc1cn(-c2ccc(C)cc2)nc1-c1ccc(F)cc1 | – | – | – | – | – | –
CCOc1nc(Nc2ccc(OC)cc2OC)nc(OCC)n1 | – | – | – | – | · | ·
Cc1ccc(-n2nc3c(=O)n(CCCC(=O)NCc4ccccc4C)nc(C)c3c2C)cc1 | – | – | – | – | · | ·
CSc1cccc(CNC(=O)C2CCC(=O)N(CCc3ccccc3)C2)c1 (stereo not given) | · | – | – | · | · | ·
COc1cc(Cc2cnc(N)nc2N)cc(OC)c1OC | – | – | – | 16! | – | –
Cc1cc(C)cc(NC(=S)NCCSc2ccc(Cl)cc2)c1 | – | – | 57 | – | – | –
O=C(CCn1ccc2cc(S(=O)(=O)N3CCCC3)ccc21)NCc1cccc(F)c1 | – | – | – | – | · | ·
Cc1cccc(CCNS(=O)(=O)c2ccc3c(c2)n(C)c(=O)c(=O)n3C)c1 | – | 39 | – | – | – | –
COc1ccc(CN(C)C[C@H]2OCc3cnnn3CCCC(=O)N([C@H](C)CO)C[C@@H]2C)cc1 | · | – | – | · | · | ·
COc1ccc(N(C)S(=O)(=O)c2cccc(C(=O)Nc3nc4ccccc4[nH]3)c2)cc1 | – | – | 55 | – | – | –
CN1C(C(=O)Nc2ccccn2)=C(O)c2sccc2S1(=O)=O | – | – | – | 39.4! | – | –
N/C(=N\N=C\c1ccc(O)c(O)c1)c1nonc1N | – | – | – | 18 | – | –

High-throughput results: PubChem BioAssay, several laboratories
